Laboratory results taken from ChEMBL document CHEMBL3526139, “Clinical pharmacokinetics, metabolism, and drug-drug interaction of carfilzomib” (Drug Metab Dispos, 2013).

How the values were obtained:
[1] = Drug excretion in urine of iv dosed human patient with relapsed and refractory hematological malignancies assessed as morpholino-hPhe-Leu metabolite formation administered on days 1, 2, 8, 9, 15 and 16 of 28-day cycle over 2 to 10 mins by LC-MS/MS analysis; type: ADME, organism-based; details: in vivo
[2] = system: CYP3A; experiment: Decrease in CYP3A gene expression in human hepatocytes at 2.5 uM after 3 days by qPCR analysis; type: ADME, cell-based, Hepatocyte
Method in brief: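 Hepatocytes were treated 3 days with carfilzomib (0.1–2.5 µM) or 0.08% DMSO, renewed daily. CYP3A mRNA was measured in 3 donors and CYP1A2 mRNA in one additional donor, both by qPCR. Values are triplicate means relative to DMSO.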

[3] = target: T1, CYP3A (Homo sapiens, UniProt P08684+P20815+P24462+Q9HB55); experiment: Inhibition of CYP3A in human liver microsomes assessed as substrate metabolite formation using midazolam as substrate preincubated with microsomes for 30 mins prior to substrate addition measured after 5 mins by LC-MS/MS analysis; type: ADME; details: probe midazolam
Method in brief: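 HLM (16-donor pool) were preincubated 30 min with carfilzomib 0.01–10 µM before addition of midazolam or testosterone at about Km. Metabolite formation was measured by LC-MS/MS after 5 min, in duplicate, relative to 0.5% acetonitrile controls.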

[4] = Drug excretion in urine of iv dosed human patient with relapsed and refractory hematological malignancies assessed as morpholino-hPhe metabolite formation administered on days 1, 2, 8, 9, 15 and 16 of 28-day cycle over 2 to 10 mins by LC-MS/MS analysis; type: ADME, organism-based; details: in vivo
[5] = Half life in human patient with relapsed solid tumor at 20 mg/m'2, iv administered on days 1, 2, 8, 9, 15 and 16 of 28-day cycle over 2 to 10 mins measured on day 16 of cycle 1 by LC-MS/MS analysis; type: ADME, organism-based; details: in vivo
Method in brief: (§1)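 Patients with relapsed solid tumors (n=3) received carfilzomib IV at 20 mg/m2. Plasma was sampled on Days 1 and 16 of Cycle 1 before dosing, at end of administration, and at 5, 15, 30 min and 1, 2, 4 h after. Samples underwent solid phase extraction and LC-MS/MS with d10-carfilzomib internal standard over 0.100–200 ng/mL. Parameters were derived noncompartmentally (constant IV infusion model) from actual elapsed time from infusion start.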

[6] = target: Cytochrome P450 3A (Homo sapiens, UniProt P08684+P20815+Q9HB55+P24462); experiment: Time-dependent inhibition of CYP3A in human liver microsomes assessed as testosterone 6-hydroxylation using testosterone as substrate by LC-MS/MS analysis in presence of NADPH; type: ADME
Method in brief: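 Pooled HLM (16 donors) given carfilzomib 0.01–10 µM in duplicate at 37°C with a 30-min preincubation before probe substrate was added. Substrate was set near Km (testosterone Km 100 µM; midazolam Km 3.8 µM). Protein was 0.1 mg/mL, or 0.05 mg/mL with midazolam. Metabolite formation was read by LC-MS/MS after 5 min and expressed relative to 0.5% acetonitrile controls to give IC50.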

[7] = target: T2, Cytochrome P450 2C19 (Homo sapiens, UniProt P33261); experiment: Inhibition of CYP2C19 in human liver microsomes using S-mephenytoin as substrate after 5 mins by LC-MS/MS analysis; type: ADME
Method in brief: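 Pooled HLM from 16 donors were incubated at 37°C in duplicate with carfilzomib 0.01–10 µM and probe substrate at about its Km. Substrates were phenacetin, amodiaquine, diclofenac, S-mephenytoin, dextromethorphan, testosterone and midazolam. Protein was 0.1 mg/mL, or 0.05 mg/mL with midazolam. Reactions ran 5 min without preincubation, then were quenched with acetonitrile. Metabolites were measured by LC-MS/MS relative to 0.5% acetonitrile controls.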

[8] = AUC infinity in human patient with relapsed solid tumor at 20 mg/m'2, iv administered on days 1, 2, 8, 9, 15 and 16 of 28-day cycle over 2 to 10 mins measured on day 16 of cycle 1 by LC-MS/MS analysis; type: ADME, organism-based; set-up: time infinity, route intravenous; details: plasma; method in brief: as §1
[9] = target: T1, CYP3A; experiment: Time-dependent inhibition of CYP3A in human liver microsomes assessed as testosterone 6-hydroxylation using testosterone as substrate by LC-MS/MS analysis; type: ADME; details: probe testosterone (6-hydroxylation)
Method in brief: (§2)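 Pooled HLM (16 donors, mixed sex), 37°C, duplicate. IC50: carfilzomib 0.01–10 µM preincubated 30 min, then testosterone near Km (100 µM) at 0.1 mg/mL protein, 5 min, LC-MS/MS, relative to 0.5% acetonitrile control. KI/kinact: 0–8 µM preincubated 0–30 min with 2.5 mg/mL HLM plus NADPH-generating system, diluted 25-fold, testosterone 200 µM for 5 min.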

[10] = target: Cytochrome P450 3A4 (Homo sapiens, UniProt P08684); experiment: Decrease in CYP3A4 activity in human hepatocytes assessed as 6-betahydroxytestosterone formation using testosterone as substrate at 2.5 uM incubated for 3 days prior to substrate challenge for 30 mins by LC-MS/MS analysis; type: ADME, cell-based, Hepatocyte; details: 0.5 h
Method in brief: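 Hepatocytes from 3 donors were plated on collagen I and cultured 2 days, then treated 3 days with carfilzomib (0.1–2.5 µM), 0.08% DMSO, rifampicin 20 µM or β-naphthoflavone 20 µM, renewed daily. Cells were then incubated in serum-free medium in triplicate with testosterone 200 µM (CYP3A, 30 min, 6β-hydroxytestosterone) or phenacetin 100 µM (CYP1A2, 60 min, acetaminophenol). Products were measured by LC-MS/MS and expressed relative to DMSO.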

[11] = target: T1, CYP3A; experiment: Time-dependent inhibition of CYP3A in human liver microsomes assessed as midazolam 1'-hydroxylation using midazolam as substrate by LC-MS/MS analysis; type: ADME; details: probe midazolam (1'-hydroxylation)
Method in brief: as §2, with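 “midazolam” for “testosterone”, “(3.8” for “(100”, “0.05” for “0.1”, “1.25” for “2.5”, “midazolam 40” for “testosterone 200”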

[12] = target: T2, Cytochrome P450 2C19; experiment: Drug metabolism in pooled human hepatocytes assessed as disapperance rate at 1 uM by LC-MS/MS analysis in presence of 10 uM CYP2C19 inhibitor (+)-N-3-benzylnirvanol; type: ADME, cell-based, Hepatocyte
Method in brief: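 Pooled human hepatocytes in suspension (~0.5 x 10^6 viable cells/mL) were incubated with 1 µM carfilzomib at 37°C under 5% CO2, with or without isoform-selective CYP chemical inhibitors. Reactions were quenched with acetonitrile at 0, 15, 30, 60 and 120 min. Carfilzomib was quantified by non-validated LC-MS/MS after protein precipitation.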

T2 sequence (P33261 whole entry): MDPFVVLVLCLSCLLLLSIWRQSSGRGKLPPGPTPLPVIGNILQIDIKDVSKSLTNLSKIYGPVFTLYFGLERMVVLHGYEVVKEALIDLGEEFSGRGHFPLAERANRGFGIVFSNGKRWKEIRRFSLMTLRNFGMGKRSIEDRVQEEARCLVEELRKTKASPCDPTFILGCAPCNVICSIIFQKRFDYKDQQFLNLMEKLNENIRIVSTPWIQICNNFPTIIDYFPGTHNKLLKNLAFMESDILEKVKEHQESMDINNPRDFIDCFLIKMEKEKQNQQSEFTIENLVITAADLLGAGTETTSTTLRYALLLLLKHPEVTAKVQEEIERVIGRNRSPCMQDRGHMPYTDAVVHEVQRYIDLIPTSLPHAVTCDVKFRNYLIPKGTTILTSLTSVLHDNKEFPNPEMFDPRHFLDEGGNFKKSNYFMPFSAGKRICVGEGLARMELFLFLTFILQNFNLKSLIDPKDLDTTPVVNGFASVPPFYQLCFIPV
Chain of Cytochrome P450 3A4 (P08684 whole entry): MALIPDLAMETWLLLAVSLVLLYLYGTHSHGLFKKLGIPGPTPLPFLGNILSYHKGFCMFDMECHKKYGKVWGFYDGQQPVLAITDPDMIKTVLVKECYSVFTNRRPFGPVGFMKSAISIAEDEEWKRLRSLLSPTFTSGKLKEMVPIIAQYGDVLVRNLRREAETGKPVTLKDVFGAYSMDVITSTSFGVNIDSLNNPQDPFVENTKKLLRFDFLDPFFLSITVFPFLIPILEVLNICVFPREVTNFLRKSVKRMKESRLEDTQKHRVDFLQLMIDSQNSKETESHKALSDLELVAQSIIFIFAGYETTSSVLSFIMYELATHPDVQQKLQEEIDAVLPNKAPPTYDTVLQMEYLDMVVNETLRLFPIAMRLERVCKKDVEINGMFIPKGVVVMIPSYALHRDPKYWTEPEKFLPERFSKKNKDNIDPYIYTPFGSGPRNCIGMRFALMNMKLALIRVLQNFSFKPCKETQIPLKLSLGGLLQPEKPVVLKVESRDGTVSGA

- Drug excretion [1]: metabolite_detected
- inhibition at 72 h, 2.5 µM [2]: > 95%
- IC50 at 5 min [3]: 0.49 µM
- Drug excretion [4]: metabolite_detected
- half-life [5]: 1.1 h
- inhibition (INH) [6]: Active
- IC50 [7]: > 10 µM
- AUC(0-inf) [8]: 301 ng·h/mL
- Ki [9]: 11 µM
- kinact [9]: 0.00167 s⁻¹
- inhibition (INH) [10]: 45%
- Ki [11]: 11 µM
- kinact [11]: 0.00167 s⁻¹
- Drug metabolism [12]: 0.016 min⁻¹
Compound: CC(C)C[C@H](NC(=O)[C@H](CCc1ccccc1)NC(=O)CN1CCOCC1)C(=O)N[C@@H](Cc1ccccc1)C(=O)N[C@@H](CC(C)C)C(=O)[C@@]1(C)CO1 [CARFILZOMIB]
